Measured values reported in ChEMBL document CHEMBL5390300, “Tuning the Reactivity of Nuclear Factor Erythroid 2-Related Factor 2 (Nrf2) Activators for Optimal in Vivo Efficacy” (ACS Med Chem Lett, 2023).
Where a name gives a salt, the structure may show the parent alone. Values belong to the compound of their own block, whether it stands above or below them. The source made the active and inactive calls. The calls are words filed in the database; no cut-off is given here.

Key:
[1] = molecular target: T1, Nuclear factor erythroid 2-related factor 2 (Homo sapiens, UniProt Q16236); assay: Activation of Nrf2 in human PathHunter U2OS Keap1-Nrf2 cells assessed as Nrf2 nuclear translocation by chemiluminescent assay; assay type: cell-based
T1 sequence (Q16236 whole entry): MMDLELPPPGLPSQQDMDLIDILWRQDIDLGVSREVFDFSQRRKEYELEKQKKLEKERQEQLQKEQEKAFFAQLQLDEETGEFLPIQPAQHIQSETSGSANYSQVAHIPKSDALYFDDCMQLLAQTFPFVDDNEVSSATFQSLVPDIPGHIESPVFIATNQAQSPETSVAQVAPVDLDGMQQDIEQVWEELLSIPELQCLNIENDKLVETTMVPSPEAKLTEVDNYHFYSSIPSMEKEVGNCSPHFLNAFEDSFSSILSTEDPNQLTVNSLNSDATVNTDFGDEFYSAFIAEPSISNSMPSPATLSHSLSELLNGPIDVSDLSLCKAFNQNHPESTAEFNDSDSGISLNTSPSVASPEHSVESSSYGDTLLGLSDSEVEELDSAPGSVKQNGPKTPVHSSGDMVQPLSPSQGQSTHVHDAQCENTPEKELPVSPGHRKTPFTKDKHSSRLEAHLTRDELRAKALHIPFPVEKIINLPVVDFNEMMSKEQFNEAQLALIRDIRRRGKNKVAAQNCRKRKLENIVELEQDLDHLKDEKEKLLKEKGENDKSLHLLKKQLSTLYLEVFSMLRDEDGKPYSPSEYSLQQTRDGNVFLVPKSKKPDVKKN

[2] = tested on: THP-1; assay: Inhibition of LPS-induced IL-23 production in IFN-gamma primed human THP-1 cells preincubated for 1 hr followed by LPS stimulation for 18 hrs by sandwich ELISA; assay type: functional, cell-based
[3] = molecular target: T2, Voltage-gated inwardly rectifying potassium channel KCNH2 (Homo sapiens, UniProt Q12809); assay: Inhibition of hERG assessed as inhibition of channel current at 200 uM by manual patch clamp analysis; assay type: toxicity
T2 sequence (Q12809 whole entry): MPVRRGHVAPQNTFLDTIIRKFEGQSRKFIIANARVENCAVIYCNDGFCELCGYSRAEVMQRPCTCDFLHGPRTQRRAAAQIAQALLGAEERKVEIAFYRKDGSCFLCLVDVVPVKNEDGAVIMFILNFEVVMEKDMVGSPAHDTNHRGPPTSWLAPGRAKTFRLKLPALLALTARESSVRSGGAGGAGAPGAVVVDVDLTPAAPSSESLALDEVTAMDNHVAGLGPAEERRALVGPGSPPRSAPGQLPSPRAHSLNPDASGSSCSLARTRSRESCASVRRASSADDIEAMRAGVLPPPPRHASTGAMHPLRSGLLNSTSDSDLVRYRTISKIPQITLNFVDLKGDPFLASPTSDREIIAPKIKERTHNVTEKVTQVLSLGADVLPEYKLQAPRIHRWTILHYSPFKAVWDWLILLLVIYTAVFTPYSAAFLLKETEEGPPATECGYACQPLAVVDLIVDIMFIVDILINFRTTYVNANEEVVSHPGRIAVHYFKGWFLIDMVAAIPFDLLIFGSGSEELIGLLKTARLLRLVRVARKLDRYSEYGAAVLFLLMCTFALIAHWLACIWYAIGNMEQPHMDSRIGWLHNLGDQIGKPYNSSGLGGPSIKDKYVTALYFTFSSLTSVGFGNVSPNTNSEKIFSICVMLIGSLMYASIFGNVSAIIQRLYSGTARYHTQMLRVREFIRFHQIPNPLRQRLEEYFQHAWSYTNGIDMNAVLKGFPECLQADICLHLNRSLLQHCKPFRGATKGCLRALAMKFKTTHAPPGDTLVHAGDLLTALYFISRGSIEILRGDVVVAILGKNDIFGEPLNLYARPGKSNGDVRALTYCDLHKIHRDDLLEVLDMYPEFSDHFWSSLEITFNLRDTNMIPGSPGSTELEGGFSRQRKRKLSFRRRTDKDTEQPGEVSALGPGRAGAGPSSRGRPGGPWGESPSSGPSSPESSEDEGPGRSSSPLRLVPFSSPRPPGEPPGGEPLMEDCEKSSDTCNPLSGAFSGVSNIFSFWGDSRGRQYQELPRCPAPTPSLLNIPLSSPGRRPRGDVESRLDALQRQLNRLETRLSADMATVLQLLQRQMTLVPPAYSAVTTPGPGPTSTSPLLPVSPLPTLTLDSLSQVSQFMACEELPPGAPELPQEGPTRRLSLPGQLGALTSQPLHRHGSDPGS

[4] = Mutagenicity in Salmonella typhimurium by Ames test; assay type: toxicity; conditions: salmonella enterica subsp. enterica serovar typhimurium
[5] = Metabolic stability of the compound in mouse plasma; assay type: ADME, cell-free
[6] = molecular target: T2, Voltage-gated inwardly rectifying potassium channel KCNH2; assay: Inhibition of hERG assessed as inhibition of channel current at 60 uM by manual patch clamp analysis; assay type: toxicity
[7] = molecular target: T2, Voltage-gated inwardly rectifying potassium channel KCNH2; assay: Inhibition of hERG assessed as inhibition of channel current at 180 uM by manual patch clamp analysis; assay type: toxicity
[8] = molecular target: T3, Nuclear factor erythroid 2-related factor 2 (Homo sapiens) (UniProt Q16236); assay: Activation of Nrf2 in human THP-1 cells assessed as increase in cellular Nrf2 level at 0.08 to 10 uM by western blot analysis; assay type: cell-based; conditions: filed as activator, dose 0.08-10 µM
T3 sequence (whole entry): T1 sequence (Q16236 whole entry)
How it was run: (§1)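 THP-1 cells were exposed to a range of compound concentrations. Cellular Nrf2 and HO-1 expression were detected by Western blot.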

[9] = tested on: Mus musculus; assay: Antiinflammatory activity against MOG35-55 induced experimental autoimmune encephalomyelitis C57BL/6 mouse model assessed as reduction in clinical score at 75 mg/kg, po BID and measured for 28 days; assay type: functional; conditions: C57BL/6, 672 h, time 28 day
How it was run: (§2)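 EAE was induced in mice by immunization with myelin oligodendrocyte glycoprotein (MOG). Compounds were dosed twice daily (BID), with DMF dosed BID as control. Clinical scores were followed over the study and reported as mean with SEM. Efficacy is expressed as % reduction in clinical score.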

[10] = tested on: Mus musculus; assay: Increase in Nrf2 level in thymus of MOG35-55 induced experimental autoimmune encephalomyelitis C57BL/6 mouse model at 75 mg/kg, po measured for 8 hrs; assay type: functional, organism-based
How it was run: (§3)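 After the EAE study, mouse thymus was analysed for Nrf2 levels by Western blot, following BID dosing at 60 and 90 mg/kg, or at 75 mg/kg for the DMF control. Nrf2 increase was assessed over an 8 h period.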

[11] = molecular target: T3, Nuclear factor erythroid 2-related factor 2 (Homo sapiens); assay: Activation of Nrf2 in human THP-1 cells assessed as increase in HO-1 expression at 0.08 to 10 uM by western blot analysis; assay type: cell-based; conditions: filed as activator, dose 0.08-10 µM; how it was run: as §1
[12] = molecular target: T4, Adenosine receptor A3 (Homo sapiens) (UniProt P0DMS8); assay: Inhibition of adenosine A3 receptor (unknown origin) at 500 uM relative to control
T4 sequence (whole entry): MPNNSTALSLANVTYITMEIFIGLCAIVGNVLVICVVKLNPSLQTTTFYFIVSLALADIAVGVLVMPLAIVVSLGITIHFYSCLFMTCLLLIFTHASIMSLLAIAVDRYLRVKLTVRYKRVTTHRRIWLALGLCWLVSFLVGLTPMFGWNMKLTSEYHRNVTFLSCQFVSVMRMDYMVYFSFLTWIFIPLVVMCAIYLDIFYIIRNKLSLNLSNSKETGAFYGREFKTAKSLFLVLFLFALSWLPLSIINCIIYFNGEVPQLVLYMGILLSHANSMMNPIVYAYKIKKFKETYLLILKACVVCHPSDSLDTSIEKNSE

[13] = molecular target: 5-hydroxytryptamine receptor 2B (Homo sapiens) (UniProt P41595); assay: Inhibition of 5-HT2B receptor (unknown origin) at 500 uM relative to control
5-hydroxytryptamine receptor 2B (Homo sapiens), sequence (P41595 whole entry): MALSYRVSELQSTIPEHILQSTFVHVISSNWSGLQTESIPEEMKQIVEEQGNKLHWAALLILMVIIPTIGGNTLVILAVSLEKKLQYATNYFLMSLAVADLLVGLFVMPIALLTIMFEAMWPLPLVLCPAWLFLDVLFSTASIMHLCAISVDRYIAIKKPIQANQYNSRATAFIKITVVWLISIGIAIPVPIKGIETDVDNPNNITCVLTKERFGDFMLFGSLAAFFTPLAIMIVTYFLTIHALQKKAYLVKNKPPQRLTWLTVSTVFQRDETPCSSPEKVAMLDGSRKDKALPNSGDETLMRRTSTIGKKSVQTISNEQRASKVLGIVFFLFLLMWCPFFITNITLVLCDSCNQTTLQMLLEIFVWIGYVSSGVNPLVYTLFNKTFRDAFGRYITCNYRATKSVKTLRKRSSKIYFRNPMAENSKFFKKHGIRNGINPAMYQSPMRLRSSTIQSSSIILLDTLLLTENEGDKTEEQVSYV

[14] = tested on: Mus musculus; assay: Antiinflammatory activity against MOG35-55 induced experimental autoimmune encephalomyelitis C57BL/6 mouse model assessed as reduction in clinical score at 30 mg/kg, po BID and measured for 28 days; assay type: functional; how it was run: as §2
[15] = molecular target: Kelch-like ECH-associated protein 1 (Homo sapiens) (UniProt Q14145); assay: Binding affinity to human Keap1 assessed as cysteine labeling at 30 uM incubated for 2 hrs by LC-MS/MS analysis
Kelch-like ECH-associated protein 1 (Homo sapiens), sequence (Q14145 whole entry): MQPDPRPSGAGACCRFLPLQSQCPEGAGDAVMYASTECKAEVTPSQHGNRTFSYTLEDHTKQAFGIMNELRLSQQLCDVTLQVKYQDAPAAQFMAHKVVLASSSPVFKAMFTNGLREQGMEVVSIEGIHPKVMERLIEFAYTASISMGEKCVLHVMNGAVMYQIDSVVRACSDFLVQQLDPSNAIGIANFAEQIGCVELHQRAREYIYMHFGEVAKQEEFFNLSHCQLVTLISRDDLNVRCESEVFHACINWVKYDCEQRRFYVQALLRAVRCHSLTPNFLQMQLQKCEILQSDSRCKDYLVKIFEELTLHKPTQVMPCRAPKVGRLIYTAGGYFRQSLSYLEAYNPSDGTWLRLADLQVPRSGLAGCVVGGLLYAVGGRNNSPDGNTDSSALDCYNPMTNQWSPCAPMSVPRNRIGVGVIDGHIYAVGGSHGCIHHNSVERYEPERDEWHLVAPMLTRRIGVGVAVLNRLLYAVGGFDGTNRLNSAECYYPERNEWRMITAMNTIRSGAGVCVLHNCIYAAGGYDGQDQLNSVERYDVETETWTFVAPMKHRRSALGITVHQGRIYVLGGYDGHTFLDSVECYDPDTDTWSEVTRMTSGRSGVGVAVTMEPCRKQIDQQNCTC

[16] = tested on: Mus musculus; assay: Antiinflammatory activity against MOG35-55 induced experimental autoimmune encephalomyelitis C57BL/6 mouse model assessed as reduction in clinical score at 10 mg/kg, po BID and measured for 28 days; assay type: functional; conditions: C57BL/6, 672 h, time 28 day; how it was run: as §2
[17] = tested on: Mus musculus; assay: Antiinflammatory activity against MOG35-55 induced experimental autoimmune encephalomyelitis C57BL/6 mouse model assessed as reduction in clinical score at 60 mg/kg, po BID and measured for 28 days; assay type: functional; conditions: C57BL/6, 672 h, time 28 day; how it was run: as §2
[18] = tested on: Mus musculus; assay: Increase in Nrf2 level in thymus of MOG35-55 induced experimental autoimmune encephalomyelitis C57BL/6 mouse model at 60 to 90 mg/kg, po measured for 8 hrs; assay type: functional, organism-based; conditions: dose 60-90 mg/kg; how it was run: as §3

EC50 [1]: 95.2 µM | IC50 [2]: 29.5 µM
Structure (SMILES): COC(=O)/C=C/n1cnn(C)c1=O

EC50 [1]: 127 µM | IC50 [2]: 18.9 µM
Structure (SMILES): COC(=O)/C=C/C(=O)O [MONOMETHYL FUMARATE]

IC50 [2]: 0.3 µM
Structure (SMILES): Cn1nnn(/C=C/S(=O)(=O)c2ccccc2)c1=O

IC50 [2]: 0.02 µM
Structure (SMILES): O=c1n(/C=C/S(=O)(=O)c2ccccc2)nnn1-c1cccnc1

Stability [5]: Unstable
Structure (SMILES): COC(=O)/C=C/n1nnn(-c2cccnc2)c1=O
inhibition (INH) [3]: Active | Activity [4]: Non-Toxic

IC50 [2]: 6.92 µM
Structure (SMILES): Cc1ccc(S(=O)(=O)/C=C/n2ncn(C)c2=O)cc1

EC50 [1]: 60.9 µM | IC50 [2]: 18 µM
Structure (SMILES): COC(=O)/C=C/n1nn[nH]c1=O
inhibition (INH) [6]: Active | Activity [4]: Toxic

Structure (SMILES): COC(=O)/C=C/n1nnn(C)c1=O
inhibition (INH) [7]: Active

IC50 [2]: 2.12 µM
Structure (SMILES): Cn1ncn(/C=C/S(=O)(=O)c2ccccc2)c1=O

IC50 [2]: 2.11 µM
Structure (SMILES): Cc1ccc(S(=O)(=O)/C=C/n2cnn(C)c2=O)cc1

EC50 [1]: 7.93 µM | IC50 [2]: 10.6 µM | Activity [8]: Dose-Dependent Effect | Activity [11]: Active
Structure (SMILES): COC(=O)/C=C/C(=O)OC [DIMETHYL FUMARATE]
inhibition in vivo at 75 mg/kg [9]: 83% | Activity [10]: Active

IC50 [2]: 0.19 µM | inhibition [12]: 82% | inhibition [13]: 74% | Activity [15]: Active
Structure (SMILES): Cc1ccc(S(=O)(=O)/C=C/n2nnn(C)c2=O)cc1
Activity ([14]; time 28.0 day): inactive | inhibition in vivo at 10 mg/kg [16]: 40%

IC50 [2]: 3.49 µM | inhibition [12]: 82% | inhibition [13]: 74%
Structure (SMILES): Cn1cnn(/C=C/S(=O)(=O)c2ccccc2)c1=O
inhibition in vivo at 30 mg/kg ([14]; C57BL/6, 672 h, time 28 day): 41% | inhibition in vivo at 60 mg/kg [17]: 89% | Activity [18]: Active
